Converted amounts (≈) assume the structure as drawn.
How the values were obtained:
Type in all cases: functional
Escherichia coli [1] = experiment: Antimicrobial activity against Escherichia coli NCTC 10416 at 5 mg/ml after 24 hrs by agar well diffusion assay; details: NCTC 10416, 24 h, read-out: IZ
Procedure, shortened: (§1)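 Agar well diffusion against S. aureus NCTC-7447 and E. coli NCTC-10416 (maintained on Mueller-Hinton agar, 24 h, 37 ± 1 °C) and C. albicans ATCC-10145 (Sabouraud dextrose agar, 48 h, 28 ± 1 °C). Inocula: colonies suspended in 5 mL sterile saline. Wells pre-incubated 1 h in refrigerator, then incubated 24 h at 37 °C (bacteria) or 48 h at 28 °C (fungi). Inhibition zone diameter measured. DMSO blank.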

Staphylococcus aureus [2] = experiment: Antimicrobial activity against Staphylococcus aureus NCTC 7447 at 5 mg/ml after 24 hrs by agar well diffusion assay; details: NCTC 7447, 24 h, read-out: IZ; procedure, shortened: as §1
Candida albicans = experiment: Antimicrobial activity against Candida albicans ATCC 10145 at 5 mg/ml after 48 hrs by agar well diffusion assay; details: ATCC 10145, 48 h, read-out: IZ; procedure, shortened: as §1
Staphylococcus aureus [3] = experiment: Antimicrobial activity against Staphylococcus aureus NCTC 7447 by twofold serial dilution method
Procedure, shortened: (§2)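 MIC by two-fold serial dilution, limited to compounds giving inhibition zones of at least 18 mm in the well diffusion screen. Strains: S. aureus NCTC-7447 and E. coli NCTC-10416 on Mueller-Hinton agar at 37 ± 1 °C; C. albicans ATCC-10145 on Sabouraud dextrose agar at 28 ± 1 °C. Inocula were colony suspensions in sterile saline. MIC taken as the lowest concentration (highest dilution) inhibiting growth.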

Escherichia coli [4] = experiment: Antimicrobial activity against Escherichia coli NCTC 10416 by twofold serial dilution method; procedure, shortened: as §2

Row | Compound | zone of inhibition at 5000 µg/mL (Escherichia coli [1]) [mm] | zone of inhibition at 5000 µg/mL (Staphylococcus aureus [2]) [mm] | zone of inhibition at 5000 µg/mL (Candida albicans) [mm] | MIC (Staphylococcus aureus [3]) [µg/mL] | MIC (Escherichia coli [4]) [µg/mL]
1 | Nc1nc(N)c2cc(-c3ccccc3)n(-c3ccccc3)c2n1 | 13 | 24 | 24 | 620 (≈ 2.06 mM) | –
2 | Cc1ccc(-c2cc3c(ncn4ncnc34)n2-c2ccccc2)cc1 | – | – | 11 | – | –
3 | Cc1ccc(-c2cc3c(Cl)ncnc3n2-c2ccccc2)cc1 | 13 | 12 | 16 | – | –
4 | N=c1c2cc(-c3ccc(Br)cc3)n(-c3ccccc3)c2ncn1N | 27 | 25 | 27 | 310 (≈ 0.815 mM) | 1250 (≈ 3.29 mM)
5 | Clc1ncnc2c1cc(-c1ccc(Br)cc1)n2-c1ccccc1 | 17 | 16 | 17 | – | –
6 | Clc1ncnc2c1cc(-c1ccccc1)n2-c1ccccc1 | 14 | 13 | 16.5 | – | –
7 | Clc1ccc(-c2cc3c(Cl)ncnc3n2-c2ccccc2)cc1 | 13 | 12 | 12 | – | –
8 | Clc1ccc(-c2cc3c(ncn4nnnc34)n2-c2ccccc2)cc1 | 15 | 14 | 17 | – | –
9 | NNc1ncnc2c1cc(-c1ccccc1)n2-c1ccccc1 | 18 | 27 | 31 | 620 (≈ 2.06 mM) | 2500 (≈ 8.3 mM)
10 | Cc1ccc(-c2cc3c(N)nc(C)nc3n2-c2ccccc2)cc1 | 14 | 17 | 16 | – | –
11 | CCO/C=N/c1c(C#N)cc(-c2ccc(Br)cc2)n1-c1ccccc1 | – | – | 11 | – | –
12 | CCO/C=N/c1c(C#N)cc(-c2ccc(Cl)cc2)n1-c1ccccc1 | – | – | 11 | – | –
13 | Nc1ncnc2c1cc(-c1ccc(Cl)cc1)n2-c1ccccc1 | 16 | 17 | 16 | – | –
14 | C/C=N\c1ncnc2c1cc(-c1ccc(Cl)cc1)n2-c1ccccc1 | 16 | 17 | 17 | – | –
15 | CN(C)[C@@H]1C(O)=C(C(N)=O)C(=O)[C@@]2(O)C(O)=C3C(=O)c4c(O)cccc4[C@@](C)(O)[C@H]3C[C@@H]12 [TETRACYCLINE] | 18 | 20 | – | – | –
16 | NNc1ncnc2c1cc(-c1ccc(Br)cc1)n2-c1ccccc1 | 15 | 25 | 23 | 620 (≈ 1.63 mM) | –
17 | Cc1ccc(-c2cc3c(=N)n(N)cnc3n2-c2ccccc2)cc1 | 20 | 21 | 21 | 620 (≈ 1.97 mM) | 2500 (≈ 7.93 mM)
18 | Fc1ccc(-c2cc3c(ncn4nnnc34)n2-c2ccccc2)cc1 | – | – | 11 | – | –
19 | Clc1ccc(-c2cc3c(ncn4ncnc34)n2-c2ccccc2)cc1 | 18 | 17.5 | 18 | – | –
20 | CC1(C)S[C@@H]2[C@H](NC(=O)[C@H](N)c3ccccc3)C(=O)N2[C@H]1C(=O)O [AMPICILLIN] | 9 | 9 | – | 620 (≈ 1.77 mM) | 1250 (≈ 3.58 mM)
21 | OC(Cn1cncn1)(Cn1cncn1)c1ccc(F)cc1F [FLUCONAZOLE] | – | – | 26 | – | –
22 | Nc1ncnc2c1cc(-c1ccccc1)n2-c1ccccc1 | 14 | 15 | 20 | – | –

Row | Compound | zone of inhibition at 5000 µg/mL (Escherichia coli [1]) [mm] | zone of inhibition at 5000 µg/mL (Staphylococcus aureus [2]) [mm] | zone of inhibition at 5000 µg/mL (Candida albicans) [mm] | MIC (Staphylococcus aureus [3]) [µg/mL] | MIC (Escherichia coli [4]) [µg/mL]
23 | Fc1ccc(-c2cc3c(Cl)ncnc3n2-c2ccccc2)cc1 | 13 | 15 | 15 | – | –
24 | N=c1c2cc(-c3ccc(Cl)cc3)n(-c3ccccc3)c2ncn1N | 22 | 21 | 27 | 310 (≈ 0.923 mM) | 1250 (≈ 3.72 mM)
25 | Brc1ccc(-c2cc3c(ncn4ncnc34)n2-c2ccccc2)cc1 | 14 | 19 | 19 | – | –
26 | C/C=N\c1ncnc2c1cc(-c1ccccc1)n2-c1ccccc1 | 16 | 21 | 21 | 1250 (≈ 4 mM) | –
27 | C/C=N/c1ncnc2c1cc(-c1ccc(C)cc1)n2-c1ccccc1 | 17 | 16 | 15 | – | –
28 | CCO/C=N/c1c(C#N)cc(-c2ccccc2)n1-c1ccccc1 | 17 | 16 | 19 | – | –
29 | Nc1nc(N)c2cc(-c3ccc(Cl)cc3)n(-c3ccccc3)c2n1 | 14 | 24 | 23 | 1250 (≈ 3.72 mM) | –
30 | Cc1ccc(-c2cc3c(NN)ncnc3n2-c2ccccc2)cc1 | 13 | 14 | 17 | – | –
31 | Fc1ccc(-c2cc3c(ncn4ncnc34)n2-c2ccccc2)cc1 | 16 | 17 | 17 | – | –
32 | c1ccc(-c2cc3c(ncn4ncnc34)n2-c2ccccc2)cc1 | 16 | 13 | 17 | – | –
33 | NNc1ncnc2c1cc(-c1ccc(F)cc1)n2-c1ccccc1 | 20 | 31 | 32 | 310 (≈ 0.971 mM) | 1250 (≈ 3.91 mM)
34 | CCO/C=N/c1c(C#N)cc(-c2ccc(C)cc2)n1-c1ccccc1 | 11 | – | – | – | –
35 | Cc1ccc(-c2cc3c(N)nc(N)nc3n2-c2ccccc2)cc1 | 19 | 25 | 23 | 620 (≈ 1.97 mM) | 2500 (≈ 7.93 mM)
36 | c1ccc(-c2cc3c(ncn4nnnc34)n2-c2ccccc2)cc1 | 16 | 16 | 17 | – | –
37 | N=c1c2cc(-c3ccccc3)n(-c3ccccc3)c2ncn1N | 16 | 21 | 23 | 1250 (≈ 4.15 mM) | –
38 | CCO/C=N/c1c(C#N)cc(-c2ccc(F)cc2)n1-c1ccccc1 | 13 | 13 | 16 | – | –
39 | N=c1c2cc(-c3ccc(F)cc3)n(-c3ccccc3)c2ncn1N | 15 | 17 | 15 | – | –
40 | Cc1ccc(-c2cc3c(N)ncnc3n2-c2ccccc2)cc1 | 14 | 23 | 25 | 2500 (≈ 8.32 mM) | –
41 | Cc1nc(N)c2cc(-c3ccccc3)n(-c3ccccc3)c2n1 | 18 | 20 | 21 | 1250 (≈ 4.16 mM) | 2500 (≈ 8.32 mM)
42 | Brc1ccc(-c2cc3c(ncn4nnnc34)n2-c2ccccc2)cc1 | 15 | 16 | 17 | – | –
43 | NNc1ncnc2c1cc(-c1ccc(Cl)cc1)n2-c1ccccc1 | 16 | 17 | 19 | – | –
44 | Cc1nc(N)c2cc(-c3ccc(Cl)cc3)n(-c3ccccc3)c2n1 | 14 | 25 | 24 | 620 (≈ 1.85 mM) | –

Reference: ChEMBL document CHEMBL1275312, “Synthesis of new pyrrolo[2,3-d]pyrimidine derivatives as antibacterial and antifungal agents” (2010)
